From ChEMBL document CHEMBL4834437, “Improvement of Oral Bioavailability of Pyrazolo-Pyridone Inhibitors of the Interaction of DCN1/2 and UBE2M” (J Med Chem, 2021)
Values belong to the molecule of their own block, whether it stands above or below them.

Legend:
[1] = AUC in C57BL/6 mouse at 50 mg/kg, po administered as single dose measured up to 24 hrs by LC/MS analysis; type: ADME, organism-based; set-up: route oral, dose 50 mg/kg, time <=24; settings: in vivo
Summary of the method: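 Plasma drug concentration followed over 24 h. Concentrations below LLOQ were entered as half LLOQ. The same formulation was used for a separate intravenous arm at 15 mg/kg.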

[2] = mouse, in vivo, po, 50 mg/kg, 24 h
[3] = Oral bioavailability in C57BL/6 mouse at 50 mg/kg administered as single dose measured up to 24 hrs by LC/MS analysis; type: ADME, organism-based; settings: in vivo
Summary of the method: (§1)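 Single dose given to mice either intravenously at 15 mg/kg or orally at 50 mg/kg. Plasma drug concentration was followed over 24 h. Concentrations below LLOQ were reported as half LLOQ.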

[4] = Toxicity in C57BL/6 mouse assessed as effect on lymphocyte level at 50 mg/kg, po administered as 10 consecutive doses measured after 48 hrs; type: organism-based; settings: in vivo
[5] = Toxicity in C57BL/6 mouse assessed as effect on Na/K ratio at 200 mg/kg, po administered as single dose measured after 48 hrs; type: organism-based; settings: in vivo
[6] = Toxicity in C57BL/6 mouse assessed as effect on calcium level at 50 mg/kg, po administered as 10 consecutive doses measured after 48 hrs; type: organism-based; settings: in vivo
[7] = Toxicity in C57BL/6 mouse assessed as effect on total bilirubin level at 50 mg/kg, po administered as 10 consecutive doses measured after 48 hrs; type: organism-based; settings: in vivo
[8] = Toxicity in C57BL/6 mouse assessed as effect on BUN/creatinine ratio at 200 mg/kg, po administered as single dose measured after 48 hrs; type: organism-based; settings: in vivo
[9] = Toxicity in C57BL/6 mouse assessed as effect on total bilirubin level at 200 mg/kg, po administered as single dose measured after 48 hrs; type: organism-based; settings: in vivo
[10] = Toxicity in C57BL/6 mouse assessed as effect on A/G ratio at 50 mg/kg, po administered as 10 consecutive doses measured after 48 hrs; type: organism-based; settings: in vivo
[11] = Toxicity in C57BL/6 mouse assessed as effect on AST level at 50 mg/kg, po administered as 10 consecutive doses measured after 48 hrs; type: organism-based; settings: in vivo
[12] = Toxicity in C57BL/6 mouse assessed as effect on BUN/creatinine ratio at 50 mg/kg, po administered as 10 consecutive doses measured after 48 hrs; type: organism-based; settings: in vivo
HCC95 = test: Inhibition of colony formation in human HCC95 cells at 10 uM measured after 10 days by nitroblue tetrazolium chloride reagent based assay relative to control; settings: HCC95, 240 h
[13] = Toxicity in C57BL/6 mouse assessed as effect on platelet level at 50 mg/kg, po administered as 10 consecutive doses measured after 48 hrs; type: organism-based; settings: in vivo
[14] = Toxicity in C57BL/6 mouse assessed as effect on BUN at 200 mg/kg, po administered as single dose measured after 48 hrs; type: organism-based; settings: in vivo
[15] = Toxicity in C57BL/6 mouse assessed as effect on chloride level at 200 mg/kg, po administered as single dose measured after 48 hrs; type: organism-based; settings: in vivo
[16] = Toxicity in C57BL/6 mouse assessed as effect on RBC level at 50 mg/kg, po administered as 10 consecutive doses measured after 48 hrs; type: organism-based; settings: in vivo
[17] = Toxicity in C57BL/6 mouse assessed as effect on A/G ratio at 200 mg/kg, po administered as single dose measured after 48 hrs; type: organism-based; settings: in vivo
[18] = Toxicity in po dosed C57BL/6 mouse assessed as maximum tolerated dose administered as single dose measured after 48 hrs; type: organism-based; settings: in vivo
[19] = Toxicity in C57BL/6 mouse assessed as effect on basophil level at 50 mg/kg, po administered as 10 consecutive doses measured after 48 hrs; type: organism-based; settings: in vivo
[20] = Toxicity in C57BL/6 mouse assessed as effect on MCHC level at 50 mg/kg, po administered as 10 consecutive doses measured after 48 hrs; type: organism-based; settings: in vivo
[21] = Toxicity in C57BL/6 mouse assessed as effect on sodium level at 200 mg/kg, po administered as single dose measured after 48 hrs; type: organism-based; settings: in vivo
[22] = Toxicity in C57BL/6 mouse assessed as effect on creatinine level at 200 mg/kg, po administered as single dose measured after 48 hrs; type: organism-based; settings: in vivo
[23] = Toxicity in C57BL/6 mouse assessed as effect on globulin level at 50 mg/kg, po administered as 10 consecutive doses measured after 48 hrs; type: organism-based; settings: in vivo
[24] = Toxicity in C57BL/6 mouse assessed as effect on BUN at 50 mg/kg, po administered as 10 consecutive doses measured after 48 hrs; type: organism-based; settings: in vivo
[25] = Toxicity in C57BL/6 mouse assessed as effect on CPK level at 50 mg/kg, po administered as 10 consecutive doses measured after 48 hrs; type: organism-based; settings: in vivo
[26] = Toxicity in C57BL/6 mouse assessed as effect on MCV level at 50 mg/kg, po administered as 10 consecutive doses measured after 48 hrs; type: organism-based; settings: in vivo
[27] = Toxicity in C57BL/6 mouse assessed as effect on eosinophil level at 50 mg/kg, po administered as 10 consecutive doses measured after 48 hrs; type: organism-based; settings: in vivo
[28] = Toxicity in C57BL/6 mouse assessed as effect on monocyte level at 50 mg/kg, po administered as 10 consecutive doses measured after 48 hrs; type: organism-based; settings: in vivo
[29] = Toxicity in C57BL/6 mouse assessed as effect on HGB level at 50 mg/kg, po administered as 10 consecutive doses measured after 48 hrs; type: organism-based; settings: in vivo
[30] = Toxicity in C57BL/6 mouse assessed as effect on albumin level at 200 mg/kg, po administered as single dose measured after 48 hrs; type: organism-based; settings: in vivo
[31] = Toxicity in C57BL/6 mouse assessed as effect on globulin level at 200 mg/kg, po administered as single dose measured after 48 hrs; type: organism-based; settings: in vivo
[32] = Toxicity in C57BL/6 mouse assessed as effect on ALT level at 200 mg/kg, po administered as single dose measured after 48 hrs; type: organism-based; settings: in vivo
[33] = Toxicity in C57BL/6 mouse assessed as effect on ALT level at 50 mg/kg, po administered as 10 consecutive doses measured after 48 hrs; type: organism-based; settings: in vivo
[34] = Toxicity in C57BL/6 mouse assessed as effect on Na/K ratio at 50 mg/kg, po administered as 10 consecutive doses measured after 48 hrs; type: organism-based; settings: in vivo
[35] = Oral bioavailability in C57BL/6 mouse; type: ADME, organism-based; settings: in vivo; summary of the method: as §1
[36] = Toxicity in C57BL/6 mouse assessed as effect on cholesterol level at 50 mg/kg, po administered as 10 consecutive doses measured after 48 hrs; type: organism-based; settings: in vivo
[37] = Toxicity in C57BL/6 mouse assessed as effect on alkaline phosphatase level at 50 mg/kg, po administered as 10 consecutive doses measured after 48 hrs; type: organism-based; settings: in vivo
[38] = Toxicity in C57BL/6 mouse assessed as effect on cholesterol level at 200 mg/kg, po administered as single dose measured after 48 hrs; type: organism-based; settings: in vivo
[39] = Toxicity in C57BL/6 mouse assessed as effect on neutrophil level at 50 mg/kg, po administered as 10 consecutive doses measured after 48 hrs; type: organism-based; settings: in vivo
[40] = Toxicity in C57BL/6 mouse assessed as effect on sodium level at 50 mg/kg, po administered as 10 consecutive doses measured after 48 hrs; type: organism-based; settings: in vivo
[41] = Toxicity in C57BL/6 mouse assessed as effect on chloride level at 50 mg/kg, po administered as 10 consecutive doses measured after 48 hrs; type: organism-based; settings: in vivo
[42] = Toxicity in C57BL/6 mouse assessed as effect on CPK level at 200 mg/kg, po administered as single dose measured after 48 hrs; type: organism-based; settings: in vivo
[43] = Toxicity in C57BL/6 mouse assessed as effect on HCT level at 50 mg/kg, po administered as 10 consecutive doses measured after 48 hrs; type: organism-based; settings: in vivo
[44] = Toxicity in C57BL/6 mouse assessed as effect on MCH level at 50 mg/kg, po administered as 10 consecutive doses measured after 48 hrs; type: organism-based; settings: in vivo
[45] = Toxicity in C57BL/6 mouse assessed as effect on WBC level at 50 mg/kg, po administered as 10 consecutive doses measured after 48 hrs; type: organism-based; settings: in vivo
[46] = Toxicity in C57BL/6 mouse assessed as effect on glucose level at 50 mg/kg, po administered as 10 consecutive doses measured after 48 hrs; type: organism-based; settings: in vivo
[47] = Toxicity in C57BL/6 mouse assessed as effect on creatinine level at 50 mg/kg, po administered as 10 consecutive doses measured after 48 hrs; type: organism-based; settings: in vivo
[48] = Toxicity in C57BL/6 mouse assessed as effect on glucose level at 200 mg/kg, po administered as single dose measured after 48 hrs; type: organism-based; settings: in vivo
[49] = Toxicity in C57BL/6 mouse assessed as effect on potassium level at 50 mg/kg, po administered as 10 consecutive doses measured after 48 hrs; type: organism-based; settings: in vivo
[50] = Toxicity in C57BL/6 mouse assessed as effect on phosphorous level at 50 mg/kg, po administered as 10 consecutive doses measured after 48 hrs; type: organism-based; settings: in vivo
[51] = Toxicity in C57BL/6 mouse assessed as effect on AST level at 200 mg/kg, po administered as single dose measured after 48 hrs; type: organism-based; settings: in vivo
[52] = Toxicity in C57BL/6 mouse assessed as effect on phosphorous level at 200 mg/kg, po administered as single dose measured after 48 hrs; type: organism-based; settings: in vivo
[53] = Toxicity in C57BL/6 mouse assessed as effect on potassium level at 200 mg/kg, po administered as single dose measured after 48 hrs; type: organism-based; settings: in vivo
[54] = Toxicity in C57BL/6 mouse assessed as effect on albumin level at 50 mg/kg, po administered as 10 consecutive doses measured after 48 hrs; type: organism-based; settings: in vivo
[55] = Toxicity in C57BL/6 mouse assessed as effect on alkaline phosphatase level at 200 mg/kg, po administered as single dose measured after 48 hrs; type: organism-based; settings: in vivo
[56] = Toxicity in C57BL/6 mouse assessed as effect on calcium level at 200 mg/kg, po administered as single dose measured after 48 hrs; type: organism-based; settings: in vivo
in vivo = settings: C57BL/6, mouse, plasma
[57] = Toxicity in po dosed C57BL/6 mouse assessed as maximum tolerated dose administered as 10 consecutive doses measured after 48 hrs; type: organism-based; settings: in vivo

- AUC at 24 h [1]: 23.8 µM·h
- Cmax [2]: 1.15 µM
- F [3]: 36%
SMILES: CCN1C(=O)[C@@H](NC(=O)c2cccc(C(F)(F)F)c2)[C@@H](c2ccc(F)cc2)c2c(C)nn(-c3ccccc3)c21 (relative stereo)

SMILES: CCN1C(=O)[C@@H](NC(=O)c2cccc(C(F)(F)F)c2)[C@@H](c2ccc(F)cc2)c2c(CN)nn(-c3ccccc3)c21 (relative stereo)
- Activity [4]: Non-Toxic
- Activity [5]: Non-Toxic
- Activity [6]: Non-Toxic
- Activity [7]: Non-Toxic
- Activity [8]: Non-Toxic
- Activity [9]: Non-Toxic
- Activity [10]: Non-Toxic
- Activity [11]: Non-Toxic
- Activity [12]: Non-Toxic
- inhibition at 10 µM (HCC95): 100%
- Activity [13]: Non-Toxic
- Activity [14]: Non-Toxic
- Activity [15]: Non-Toxic
- Activity [16]: Non-Toxic
- Activity [17]: Non-Toxic
- MTD at 48 h [18]: 200 mg/kg
- Activity [19]: Non-Toxic
- Activity [20]: Non-Toxic
- Activity [21]: Non-Toxic
- Activity [22]: Non-Toxic
- Activity [23]: Non-Toxic
- Activity [24]: Non-Toxic
- Activity [25]: Non-Toxic
- Activity [26]: Non-Toxic
- Activity [27]: Non-Toxic
- Activity [28]: Non-Toxic
- Activity [29]: Non-Toxic
- Activity [30]: Non-Toxic
- Activity [31]: Non-Toxic
- Activity [32]: Non-Toxic
- Activity [33]: Non-Toxic
- Activity [34]: Non-Toxic
- bioavailability [35]: 92%
- Activity [36]: Non-Toxic
- Activity [37]: Non-Toxic
- Activity [38]: Non-Toxic
- Activity [39]: Non-Toxic
- Activity [40]: Non-Toxic
- Activity [41]: Non-Toxic
- Activity [42]: Non-Toxic
- Activity [43]: Non-Toxic
- Activity [44]: Non-Toxic
- Activity [45]: Non-Toxic
- Activity [46]: Non-Toxic
- Activity [47]: Non-Toxic
- Activity [48]: Non-Toxic
- Activity [49]: Non-Toxic
- Activity [50]: Non-Toxic
- Activity [51]: Non-Toxic
- Activity [52]: Non-Toxic
- Activity [53]: Non-Toxic
- Activity [54]: Non-Toxic
- Cmax [2]: 6 µM
- Activity [55]: Non-Toxic
- Activity [56]: Non-Toxic
- clearance (in vivo): 20 mL/min/kg
- MTD at 48 h [57]: 50 mg/kg
